# Test results from ChEMBL document CHEMBL3808357, “Discovery of N-(3-((1-Isonicotinoylpiperidin-4-yl)oxy)-4-methylphenyl)-3-(trifluoromethyl)benzamide (CHMFL-KIT-110) as a Selective, Potent, and Orally Available Type II c-KIT Kinase Inhibitor for Gastrointestinal Stromal Tumors (GISTs)” (J Med Chem, 2016).
# Activity calls are given as the source filed them. The calls are words filed in the database; no cut-off is given here.
# Columns and labels:
# [1] = MRT(0 to t) in Sprague-Dawley rat plasma at 10 mg/kg, po; assay type: ADME, organism-based
# Summary of the method: (§1)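 Male Sprague–Dawley rats, 8 weeks old, six in total, fasted overnight; compound dissolved in 5% DMSO/40% PEG400/55% saline (1 mg/mL dosing solution), given iv or orally. About 0.2 mL jugular blood taken with heparin at 1 min–8 h (iv) or 5 min–24 h (oral); plasma separated at 2–8 °C and stored at −80 °C before analysis.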
# [2] = Cmax in Sprague-Dawley rat plasma at 1 mg/kg, iv; assay type: ADME, organism-based; set-up: dose 1 mg/kg, route intravenous
# Summary of the method: (§2)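 Male Sprague-Dawley rats, 8 weeks old, fasted overnight, dosed iv or orally. Formulation was 5% DMSO/40% PEG400/55% saline at 1 mg/mL. Blood (~0.2 mL) was drawn from the jugular vein into heparin. Sampling: iv at 1 min to 8 h; oral at 5 min to 24 h. Plasma was separated by centrifugation at 2−8 °C and stored at −80 °C.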
# [3] = Tmax in Sprague-Dawley rat plasma at 10 mg/kg, po; assay type: ADME, organism-based; summary of the method: as §1
# [4] = Antitumor activity against human GISTT1 cells xenografted in nu/nu mouse assessed as tumor growth inhibition at 50 mg/kg/day administered through oral gavage after 21 days; assay type: functional; conditions: 504 h, read-out: TGI
# Summary of the method: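 Female nu/nu mice, 6 weeks old, received 5 × 10⁶ GIST-T1 cells in PBS/Matrigel (1:1) subcutaneously in the right flank. At 100−200 mm³, six mice per group were dosed daily by oral gavage at 25, 50 or 100 mg/kg/d in 0.5% methylcellulose/0.4% Tween80, or vehicle. Tumor volume was taken as (W²×L)/2, with body weight and tumor measured daily. Tumors were stained for Ki67 (IHC, 1:50 antibody) and by TUNEL.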
# [5] = biological target: Mast/stem cell growth factor receptor Kit (Homo sapiens) (UniProt P10721); assay: Inhibition of cKIT in human GIST48B cells assessed as suppression of STAT5 phosphorylation at Y694 up to 10 uM after 2 hrs by Western blot analysis; assay type: cell-based
# [6] = Cmax in Sprague-Dawley rat plasma at 10 mg/kg, po; assay type: ADME, organism-based; set-up: dose 10 mg/kg, route oral; summary of the method: as §2
# [7] = AUC(0 to infinity) in Sprague-Dawley rat plasma at 1 mg/kg, iv; assay type: ADME, organism-based; set-up: dose 1 mg/kg, time infinity, route intravenous; summary of the method: as §2
# [8] = system: Mast/stem cell growth factor receptor Kit (Homo sapiens), P10721 [N822K]; assay: Inhibition of Tel-fused cKIT N822K mutant (unknown origin) transfected in mouse BAF3 cells assessed as decrease in cell proliferation after 72 hrs by celltiter-glo/CCK8 assay; assay type: cell-based
# [9] = biological target: Mast/stem cell growth factor receptor Kit (Homo sapiens) (UniProt P10721); assay: Inhibition of cKIT in human GIST48B cells assessed as suppression of AKT phosphorylation at S473 up to 10 uM after 2 hrs by Western blot analysis; assay type: cell-based
# [10] = Apparent clearance in Sprague-Dawley rat plasma at 10 mg/kg, po; assay type: ADME, organism-based; conditions: read-out: CL(app) (converted); summary of the method: as §2
# [11] = Antiproliferative activity against human BCR-ABL dependent MEG01 cells assessed as reduction in cell viability after 72 hrs by celltiter-glo/CCK8 assay; assay type: functional; conditions: MEG-01, 72 h
# [12] = biological target: Mast/stem cell growth factor receptor Kit (Homo sapiens) (UniProt P10721); assay: Inhibition of cKIT in human GIST48B cells assessed as suppression of ERK phosphorylation at T202/Y204 up to 10 uM after 2 hrs by Western blot analysis; assay type: cell-based
# [13] = biological target: Mast/stem cell growth factor receptor Kit (Homo sapiens) (UniProt P10721); assay: Inhibition of cKIT in human GIST882 cells assessed as suppression of S6K phosphorylation at T389 up to 10 uM after 2 hrs by Western blot analysis; assay type: cell-based
# [14] = biological target: Mast/stem cell growth factor receptor Kit (Homo sapiens) (UniProt P10721); assay: Inhibition of cKIT autophosphorylation at Y823 in human GIST882 cells up to 10 uM after 2 hrs by Western blot analysis; assay type: cell-based
# [15] = system: Mast/stem cell growth factor receptor Kit (Homo sapiens), P10721 [V559D,T670I]; assay: Inhibition of Tel-fused cKIT T670I/V559D double mutant (unknown origin) transfected in mouse BAF3 cells assessed as decrease in cell proliferation after 72 hrs by celltiter-glo/CCK8 assay; assay type: cell-based
# Summary of the method: (§3)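 Stable BaF3 lines made by retroviral transduction with mutagenized TEL-KIT MSCV vectors, puromycin selection 48 h, then gradual IL-3 withdrawal until IL-3-independent; grown in RPMI 1640 with 10% FBS. Cells at 1 to 3 × 10⁴ cells/mL exposed to a concentration series for 72 h; viability read by CellTiter-Glo luminescence or CCK-8 absorbance (450/655 nm); GI50 from triplicate testing.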
# [16] = AUC(0 to infinity) in Sprague-Dawley rat plasma at 10 mg/kg, po; assay type: ADME, organism-based; set-up: dose 10 mg/kg, time infinity, route oral; summary of the method: as §2
# [17] = biological target: Mast/stem cell growth factor receptor Kit (Homo sapiens) (UniProt P10721); assay: Inhibition of cKIT in human GIST882 cells assessed as suppression of AKT phosphorylation at S473 up to 10 uM after 2 hrs by Western blot analysis; assay type: cell-based
# [18] = system: GISTT1; assay: Induction of apoptosis in human GISTT1 cells assessed as PARP cleavage up to 3 uM after 48 hrs by Western blot analysis; assay type: functional, cell-based
# [19] = system: Mus musculus; assay: Toxicity in nu/nu mouse xenografted with human GISTT1 cells assessed as body weight change at 25 to 100 mg/kg/day administered through oral gavage after 21 days; assay type: organism-based; conditions: in vivo, 504 h
# Summary of the method: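 Female nu/nu mice, 6 weeks old, injected subcutaneously in the right flank with 5 million GIST-T1 cells in PBS/Matrigel 1:1. At tumor volume 100–200 mm³, randomized to groups of six; daily oral gavage of 25, 50 or 100 mg/kg/d or vehicle (0.5% methylcellulose/0.4% Tween80 in water). Body weight measured daily, normalized to initial weight; mean ± SEM.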
# [20] = system: Rattus norvegicus; assay: Apparent volume of distribution in Sprague-Dawley rat plasma at 10 mg/kg, po; assay type: ADME, organism-based; conditions: in vivo; summary of the method: as §2
# [21] = MRT(0 to t) in Sprague-Dawley rat plasma at 1 mg/kg, iv; assay type: ADME, organism-based; summary of the method: as §1
# [22] = system: Mast/stem cell growth factor receptor Kit (Homo sapiens), P10721 [V654A]; assay: Inhibition of Tel-fused cKIT V654A mutant (unknown origin) transfected in mouse BAF3 cells assessed as decrease in cell proliferation after 72 hrs by celltiter-glo/CCK8 assay; assay type: cell-based; summary of the method: as §3
# [23] = Cell cycle arrest in human GIST48B cells at 0.3 to 3 uM after 24 hrs by propidium iodide/RNase staining based flow cytometric analysis; assay type: functional
# Summary of the method: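 Cells were then fixed in 70% cold ethanol at −20 °C overnight, stained with PI/RNase buffer and analysed by flow cytometry.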
# [24] = biological target: Platelet-derived growth factor receptor alpha (Homo sapiens) (UniProt P16234); assay: Inhibition of PDGFRalpha phosphorylation at Y849 in human GIST48B cells up to 10 uM after 2 hrs by Western blot analysis; assay type: cell-based
# Summary of the method: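 Cells were washed in cold PBS, lysed in RIPA and immunoblotted for phospho and total proteins, including pPDGFRα Y849/PDGFRβ Y857 and β-actin.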
# Sequence of Mast/stem cell growth factor receptor Kit (Homo sapiens) (P10721 whole entry, the tested form may be a part): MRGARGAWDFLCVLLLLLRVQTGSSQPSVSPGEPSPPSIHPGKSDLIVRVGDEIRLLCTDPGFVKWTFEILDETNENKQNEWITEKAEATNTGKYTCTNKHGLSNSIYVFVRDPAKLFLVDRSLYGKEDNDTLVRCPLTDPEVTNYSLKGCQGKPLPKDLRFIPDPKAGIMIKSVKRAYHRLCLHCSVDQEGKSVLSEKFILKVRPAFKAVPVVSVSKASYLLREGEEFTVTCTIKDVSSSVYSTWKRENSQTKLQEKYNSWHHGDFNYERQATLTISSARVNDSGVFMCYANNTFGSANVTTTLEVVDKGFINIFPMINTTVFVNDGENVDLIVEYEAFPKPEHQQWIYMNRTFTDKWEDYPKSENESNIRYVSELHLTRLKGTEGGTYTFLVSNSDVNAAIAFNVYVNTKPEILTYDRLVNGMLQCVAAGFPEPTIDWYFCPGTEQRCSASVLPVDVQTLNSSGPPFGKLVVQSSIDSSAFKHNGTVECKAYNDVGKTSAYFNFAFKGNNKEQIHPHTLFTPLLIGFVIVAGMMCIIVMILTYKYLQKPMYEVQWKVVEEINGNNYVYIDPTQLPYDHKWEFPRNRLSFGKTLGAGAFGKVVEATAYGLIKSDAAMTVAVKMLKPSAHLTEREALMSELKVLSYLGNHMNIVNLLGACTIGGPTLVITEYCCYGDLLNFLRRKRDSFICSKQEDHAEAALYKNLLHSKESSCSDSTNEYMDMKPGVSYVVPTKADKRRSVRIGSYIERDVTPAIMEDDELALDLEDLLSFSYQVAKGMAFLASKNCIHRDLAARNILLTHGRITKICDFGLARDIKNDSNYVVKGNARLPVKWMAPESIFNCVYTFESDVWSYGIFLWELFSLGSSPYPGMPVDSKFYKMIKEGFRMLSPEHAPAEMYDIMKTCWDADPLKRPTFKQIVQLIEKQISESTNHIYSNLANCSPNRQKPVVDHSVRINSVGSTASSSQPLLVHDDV
# Sequence of Mast/stem cell growth factor receptor Kit (Homo sapiens), P10721 [V559D,T670I] (P10721 whole entry V559D/T670I, the tested form may be a part): as the sequence (P10721 whole entry, the tested form may be a part) above, with V559D, T670I counted along it
# Sequence of Mast/stem cell growth factor receptor Kit (Homo sapiens), P10721 [V654A] (P10721 whole entry V654A, the tested form may be a part): as the sequence (P10721 whole entry, the tested form may be a part) above, with V654A counted along it
# Sequence of Mast/stem cell growth factor receptor Kit (Homo sapiens), P10721 [N822K] (P10721 whole entry N822K, the tested form may be a part): as the sequence (P10721 whole entry, the tested form may be a part) above, with N822K counted along it
# Sequence of Platelet-derived growth factor receptor alpha (Homo sapiens) (P16234 whole entry): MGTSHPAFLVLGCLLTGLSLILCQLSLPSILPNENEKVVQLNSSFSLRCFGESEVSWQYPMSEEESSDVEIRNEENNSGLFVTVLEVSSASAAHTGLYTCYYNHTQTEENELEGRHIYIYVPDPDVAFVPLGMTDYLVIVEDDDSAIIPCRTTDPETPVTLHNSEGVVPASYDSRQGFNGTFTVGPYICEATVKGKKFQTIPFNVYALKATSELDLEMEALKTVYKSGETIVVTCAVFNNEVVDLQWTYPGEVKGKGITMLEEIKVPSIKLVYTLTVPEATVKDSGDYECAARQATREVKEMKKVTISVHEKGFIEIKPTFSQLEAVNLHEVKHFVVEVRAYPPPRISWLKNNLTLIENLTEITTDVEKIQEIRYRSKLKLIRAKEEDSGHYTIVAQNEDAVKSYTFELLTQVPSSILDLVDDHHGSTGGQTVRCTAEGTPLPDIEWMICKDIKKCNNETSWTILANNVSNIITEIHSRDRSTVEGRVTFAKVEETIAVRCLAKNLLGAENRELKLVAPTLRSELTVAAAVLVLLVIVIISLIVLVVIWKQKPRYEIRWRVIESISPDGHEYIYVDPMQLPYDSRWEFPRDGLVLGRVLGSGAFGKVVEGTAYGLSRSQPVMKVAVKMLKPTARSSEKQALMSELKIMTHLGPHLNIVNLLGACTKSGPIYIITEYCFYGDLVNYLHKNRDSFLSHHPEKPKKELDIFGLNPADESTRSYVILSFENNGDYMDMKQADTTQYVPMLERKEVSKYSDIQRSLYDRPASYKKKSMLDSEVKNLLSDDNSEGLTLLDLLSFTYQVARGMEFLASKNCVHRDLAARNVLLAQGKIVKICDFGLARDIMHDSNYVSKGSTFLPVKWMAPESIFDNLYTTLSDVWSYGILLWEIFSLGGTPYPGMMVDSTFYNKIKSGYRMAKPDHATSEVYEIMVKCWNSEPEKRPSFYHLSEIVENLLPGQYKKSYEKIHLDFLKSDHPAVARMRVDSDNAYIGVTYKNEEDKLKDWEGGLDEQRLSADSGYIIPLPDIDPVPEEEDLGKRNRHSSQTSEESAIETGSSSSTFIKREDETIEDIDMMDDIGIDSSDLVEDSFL
smiles,measurement,setting,value
Cc1ccc(NC(=O)c2cccc(C(F)(F)F)c2)cc1OC1CCN(C(=O)c2ccncc2)CC1,MRT last,[1],288 min
same,Cmax,[2],511 ng/mL
same,Tmax,[3],30 min
same,inhibition in vivo at 50 mg/kg/day,[4],35%
same,inhibition,[5],Active
same,Cmax,[6],125 ng/mL
same,AUC(0-inf),[7],202 ng·h/mL
same,GI50,[8],1.06 µM
same,inhibition,[9],inactive
same,CL/F,[10],215 mL/min/kg
same,GI50,[11],7.43 µM
same,inhibition,[12],inactive
same,inhibition,[13],Active
same,inhibition,[14],Active
same,GI50,[15],5.31 µM
same,AUC(0-inf),[16],780 ng·h/mL
same,inhibition,[17],Active
same,Activity,[18],Active
same,Activity,[19],Non-toxic
same,Vz,[20],76.407 L/kg
same,MRT last,[21],29 min
same,GI50,[22],1.03 µM
same,Activity,[23],inactive
same,inhibition,[24],Active
